“And” between values parts separate entries of the source, which are not always exact repeats. Identical values can stand only once.
Assays:
Assay type in all cases: in vitro ADME
CYP3A5 = CYP3A5 (Homo sapiens, UniProt P20815); assay: Projected involvement in C152 metabolism in HLM
Summary of the method: (§1)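 Calculated values, no new incubations. Each of seven C152-metabolizing P450s has a fractional content in the pooled HLM P450 pool (LC-MS/MS MRM). That fraction is multiplied by its Supersome Vmax (saturation) or by its rate at 30 μM C152 from Hill or Michaelis–Menten parameters. Expected participation (% TNR) is each normalized rate divided by the sum of all seven.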

CYP2A6 = CYP2A6 (Homo sapiens, UniProt P11509); assay: C152 metabolism by Supersomes containing CYP2A6; conditions: recombinant CYP2A6 Supersomes
CYP2B6 [1] = target: T1, CYP2B6 (Homo sapiens, UniProt P20813); assay: Projected involvement in C152 metabolism in HLM
T1 sequence (P20813 1-491): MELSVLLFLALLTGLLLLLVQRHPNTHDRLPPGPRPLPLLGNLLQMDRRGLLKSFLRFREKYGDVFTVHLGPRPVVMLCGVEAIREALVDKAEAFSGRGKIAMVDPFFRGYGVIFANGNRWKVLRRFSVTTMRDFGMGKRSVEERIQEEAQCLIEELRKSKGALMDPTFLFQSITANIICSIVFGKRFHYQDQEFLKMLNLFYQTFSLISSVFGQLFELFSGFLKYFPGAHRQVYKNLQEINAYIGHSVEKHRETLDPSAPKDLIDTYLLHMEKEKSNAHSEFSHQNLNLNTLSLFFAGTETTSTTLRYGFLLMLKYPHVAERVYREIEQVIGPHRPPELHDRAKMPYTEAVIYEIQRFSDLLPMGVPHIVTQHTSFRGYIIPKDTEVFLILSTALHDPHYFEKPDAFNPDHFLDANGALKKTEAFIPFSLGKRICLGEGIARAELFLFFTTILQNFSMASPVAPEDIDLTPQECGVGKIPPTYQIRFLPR
Summary of the method: as §1

CYP3A4 = CYP3A4 (Homo sapiens, UniProt P08684); assay: Projected involvement in C152 metabolism in HLM
Summary of the method: as §1

[2] = tested on: human liver microsomes (HLM); assay: C152 metabolism
Summary of the method: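 Pooled 50-donor mixed-gender human liver microsomes. Continuous single-wavelength fluorimetry at 500 nm in 0.1 M Na-HEPES pH 7.4 with 60 mM KCl, stirred at 30 °C. C152 0.1–30 μM from acetone stock; 200 μM NADPH starts it. Linear slope over 3–5 min, scaled by the C151–C152 fluorescence difference. Normalized to CPR, measured as NADPH-dependent cytochrome c reduction rate. Michaelis–Menten or Hill fit, 2–6 runs.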

CYP2C19 [3] = target: T2, CYP2C19 (Homo sapiens, UniProt P33261); assay: C152 metabolism; conditions: for Specific rate: CYP2C19
Summary of the method: (§2)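 Human P450s in Supersomes that co-express human CPR and cytochrome b5. Reaction in 0.1 M Na-HEPES pH 7.4 with 60 mM KCl, stirred at 30 °C. C152 0.1–30 μM added from acetone stock; 200 μM NADPH starts it. Fluorescence rise read at 500 nm (isosbestic, mono-demethylation step). Rate is the linear slope over 3–5 min, scaled by the C151–C152 fluorescence difference. Michaelis–Menten or Hill fit, Vmax per P450, 2–6 runs; rate at 30 μM computed from fit.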

CYP2B6 [4] = target: T1, CYP2B6; assay: Formation of C151 from C152; conditions: SS(2B6)
Summary of the method: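 Probes hold 5–20 pmol P450 in 0.1 M Na-HEPES pH 7.4 with 60 mM KCl. C152 added from 0.5 or 4 mM acetone stock; reaction started with 500 μM NADPH (final), run 5 min at 30 °C with shaking. Quenched with isopropanol containing phenacetin internal standard, then centrifuged. C151 quantified by reverse-phase LC with ESI-positive MRM MS/MS (m/z 230.16→157.2). Michaelis–Menten or Hill fit; normalized per P450 (Supersomes) or CPR (HLM).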

CYP2B6 [5] = target: T1, CYP2B6; assay: C152 metabolism; conditions: for Specific rate: CYP2B6
Summary of the method: as §2

CYP2E1 = CYP2E1 (Homo sapiens, UniProt P05181); assay: C152 metabolism by Supersomes containing CYP2E1; conditions: recombinant CYP2E1 Supersomes
CYP2C19 [6] = target: T2, CYP2C19; assay: Projected involvement in C152 metabolism in HLM
Summary of the method: as §1

CYP1A2 = target: T3, CYP1A2 (Homo sapiens, UniProt P05177); assay: Projected involvement in C152 metabolism in HLM
T3 sequence (P05177 2-516 limits assumed): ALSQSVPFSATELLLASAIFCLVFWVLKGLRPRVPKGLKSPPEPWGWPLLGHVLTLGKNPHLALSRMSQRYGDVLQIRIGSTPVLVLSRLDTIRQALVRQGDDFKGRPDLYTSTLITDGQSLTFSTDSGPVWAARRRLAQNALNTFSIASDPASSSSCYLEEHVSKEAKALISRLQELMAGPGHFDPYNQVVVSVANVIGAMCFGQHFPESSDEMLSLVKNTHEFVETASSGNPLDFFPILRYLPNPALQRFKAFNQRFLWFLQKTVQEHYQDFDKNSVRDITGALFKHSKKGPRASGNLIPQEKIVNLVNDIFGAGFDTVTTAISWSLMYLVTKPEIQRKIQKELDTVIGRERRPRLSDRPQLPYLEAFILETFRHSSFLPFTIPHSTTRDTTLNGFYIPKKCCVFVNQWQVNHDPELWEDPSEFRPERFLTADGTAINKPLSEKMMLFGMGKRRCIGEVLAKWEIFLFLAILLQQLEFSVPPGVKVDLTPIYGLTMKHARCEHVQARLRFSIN
Summary of the method: as §1

[7] = at saturation of all P450 species
[8] = at saturation of all P450 species, % TNR
[9] = at 30 μM C152, calculated from fit parameters
[10] = at saturation (Vmax in Supersomes)

CYP3A4, sequence (P08684 2-503 limits assumed): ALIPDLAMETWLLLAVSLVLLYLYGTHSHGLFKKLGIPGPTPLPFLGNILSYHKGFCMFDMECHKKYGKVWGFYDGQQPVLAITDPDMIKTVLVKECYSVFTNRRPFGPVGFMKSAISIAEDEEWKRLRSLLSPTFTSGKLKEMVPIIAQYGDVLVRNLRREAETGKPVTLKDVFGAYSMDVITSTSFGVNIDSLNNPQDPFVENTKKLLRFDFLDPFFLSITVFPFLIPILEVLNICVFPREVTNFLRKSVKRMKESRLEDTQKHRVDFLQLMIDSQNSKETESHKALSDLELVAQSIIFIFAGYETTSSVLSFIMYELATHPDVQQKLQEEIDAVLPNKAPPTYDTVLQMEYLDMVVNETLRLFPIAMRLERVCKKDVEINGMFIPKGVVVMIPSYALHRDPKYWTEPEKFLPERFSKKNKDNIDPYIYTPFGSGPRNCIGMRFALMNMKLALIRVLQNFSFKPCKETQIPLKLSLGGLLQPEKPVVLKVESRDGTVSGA
T2 sequence (P33261 whole entry): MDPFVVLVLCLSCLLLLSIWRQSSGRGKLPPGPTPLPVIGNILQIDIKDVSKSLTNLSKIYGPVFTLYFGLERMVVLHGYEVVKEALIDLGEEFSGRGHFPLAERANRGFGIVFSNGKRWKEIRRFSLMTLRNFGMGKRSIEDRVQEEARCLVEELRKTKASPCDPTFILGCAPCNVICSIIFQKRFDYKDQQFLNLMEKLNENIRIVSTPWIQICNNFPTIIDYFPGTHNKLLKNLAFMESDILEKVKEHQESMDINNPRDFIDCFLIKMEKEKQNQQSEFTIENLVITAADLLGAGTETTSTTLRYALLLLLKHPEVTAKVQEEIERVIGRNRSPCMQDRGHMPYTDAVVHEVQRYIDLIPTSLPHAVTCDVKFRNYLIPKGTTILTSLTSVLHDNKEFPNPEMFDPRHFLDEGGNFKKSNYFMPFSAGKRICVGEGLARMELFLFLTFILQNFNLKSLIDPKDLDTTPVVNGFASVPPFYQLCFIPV
CYP3A5, sequence (P20815 whole entry): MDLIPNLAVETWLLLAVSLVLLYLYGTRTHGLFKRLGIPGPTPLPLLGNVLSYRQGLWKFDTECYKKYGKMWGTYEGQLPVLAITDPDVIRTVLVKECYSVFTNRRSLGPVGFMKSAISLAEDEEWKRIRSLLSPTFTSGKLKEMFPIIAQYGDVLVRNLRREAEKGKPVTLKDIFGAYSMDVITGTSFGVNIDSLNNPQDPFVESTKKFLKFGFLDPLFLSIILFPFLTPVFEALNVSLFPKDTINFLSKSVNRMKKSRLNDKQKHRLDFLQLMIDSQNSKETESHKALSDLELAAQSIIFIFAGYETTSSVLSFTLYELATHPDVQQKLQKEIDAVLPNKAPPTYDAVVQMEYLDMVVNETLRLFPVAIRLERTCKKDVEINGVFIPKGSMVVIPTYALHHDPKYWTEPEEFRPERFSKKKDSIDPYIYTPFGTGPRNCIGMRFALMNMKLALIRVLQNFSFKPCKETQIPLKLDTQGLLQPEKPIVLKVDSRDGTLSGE
CYP2A6, sequence (P11509 whole entry): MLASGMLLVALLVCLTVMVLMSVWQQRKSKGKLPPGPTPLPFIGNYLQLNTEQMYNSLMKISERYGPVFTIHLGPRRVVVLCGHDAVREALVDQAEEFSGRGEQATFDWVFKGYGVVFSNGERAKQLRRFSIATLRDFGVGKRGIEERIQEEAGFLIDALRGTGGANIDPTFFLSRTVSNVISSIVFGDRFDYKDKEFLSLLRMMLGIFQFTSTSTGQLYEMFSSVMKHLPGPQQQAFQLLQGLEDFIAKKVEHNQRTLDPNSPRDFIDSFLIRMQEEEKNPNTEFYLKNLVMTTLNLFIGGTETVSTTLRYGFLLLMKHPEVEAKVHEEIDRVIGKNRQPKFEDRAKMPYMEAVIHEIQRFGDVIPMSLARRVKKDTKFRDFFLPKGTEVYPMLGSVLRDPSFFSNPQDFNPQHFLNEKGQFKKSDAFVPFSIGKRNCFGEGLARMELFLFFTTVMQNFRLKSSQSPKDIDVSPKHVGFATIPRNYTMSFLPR
CYP2E1, sequence (P05181 whole entry): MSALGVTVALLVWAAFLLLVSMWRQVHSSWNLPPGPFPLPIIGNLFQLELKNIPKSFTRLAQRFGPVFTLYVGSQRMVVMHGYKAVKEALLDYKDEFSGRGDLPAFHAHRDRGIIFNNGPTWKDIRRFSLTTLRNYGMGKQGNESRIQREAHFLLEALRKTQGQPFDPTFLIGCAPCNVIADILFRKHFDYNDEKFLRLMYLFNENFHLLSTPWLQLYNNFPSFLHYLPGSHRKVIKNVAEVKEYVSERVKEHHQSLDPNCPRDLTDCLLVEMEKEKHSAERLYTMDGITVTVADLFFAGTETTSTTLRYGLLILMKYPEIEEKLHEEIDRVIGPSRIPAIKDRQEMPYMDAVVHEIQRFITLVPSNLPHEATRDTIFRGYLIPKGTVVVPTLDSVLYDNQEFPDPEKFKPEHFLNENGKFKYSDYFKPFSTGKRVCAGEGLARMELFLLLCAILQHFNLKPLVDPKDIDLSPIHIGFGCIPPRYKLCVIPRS

`CN(C)c1ccc2c(C(F)(F)F)cc(=O)oc2c1` [C152, 7-Dimethylamino-4-trifluromethylcoumarin] gave a Normalized rate (CYP3A5; at 30 μM C152) of 0.074 min⁻¹, an Expected participation (CYP3A5; at 30 μM C152, % TNR) of 0.61% and a Normalized rate (CYP3A5; [7]) of 0.120 min⁻¹. For the same compound, the Expected participation (CYP3A5; [8]) was 0.91%, the “activity with C152” value (CYP2A6) was “no detectable activity” and the Normalized rate (CYP2B6 [1]; at 30 μM C152) was 0.863 min⁻¹. The Expected participation (CYP2B6 [1]; at 30 μM C152, % TNR) was 7.10%, the Normalized rate (CYP2B6 [1]; [7]) was 0.914 min⁻¹ and the Normalized rate (CYP3A4; at 30 μM C152) was 10.3 min⁻¹. For the same compound, the Expected participation (CYP3A4; at 30 μM C152, % TNR) was 84% and 84.75%, the Normalized rate (CYP3A4; [7]) was 10.8 min⁻¹ and the “N, Hill coefficient (C152 metabolism, fluorimetric assay)” value [2] was 1.8±0.3. The “Vmax (C152 metabolism, fluorimetric assay)” value ([2]; normalized per concentration of CPR) was 58 ± 24 min⁻¹, the Km ([2]; read-out: KM or S50 (C152 metabolism, fluorimetric assay), Hill fit (S50), 30 °C, pH 7.4) was 4.5 ± 1.5 µM and the “Fraction of C151 formed, Fluorimetry” value ([2]; scanning fluorimetry with PCA) was 5.7±2.0%. For the same compound, the Specific rate (CYP2C19 [3]; [9]) was 6.5 min⁻¹, the Specific rate (CYP2C19 [3]; [10]) was 7.8 min⁻¹ and the “Vmax (C152 metabolism, fluorimetric assay)” value (CYP2C19 [3]; SS(2C19), mol C152 per mol P450 per min) was 7.8 ± 3.4 min⁻¹. The “Fraction of C151 formed, Fluorimetry” value (CYP2C19 [3]; SS(2C19), scanning fluorimetry with PCA) was 3.2±2.4%, the Km (CYP2C19 [3]; read-out: KM or S50 (C152 metabolism, fluorimetric assay), SS(2C19), Michaelis-Menten fit, 30 °C, pH 7.4) was 5.7 ± 1.1 µM and the “Fraction of C151 formed, LC-MS” value (CYP2B6 [4]; C151 formed over total C152 metabolized) was 4% and 4.0±0.8%. The “Vmax (Formation of C151, LC-MS)” value (CYP2B6 [4]; mol C151 formed per mol P450 per min) was 1.8 ± 0.4 min⁻¹, the Km (CYP2B6 [4]; read-out: KM or S50 (Formation of C151, LC-MS), Michaelis-Menten fit) was 1 ± 0.4 µM and the Specific rate (CYP2B6 [5]; [9]) was 46.6 min⁻¹. For the same compound, the Specific rate (CYP2B6 [5]; [10]) was 49.3 min⁻¹, the “Vmax (C152 metabolism, fluorimetric assay)” value (CYP2B6 [5]; SS(2B6), mol C152 per mol P450 per min) was 49 ± 11 min⁻¹ and the “Fraction of C151 formed, Fluorimetry” value (CYP2B6 [5]; SS(2B6), scanning fluorimetry with PCA) was 7.3±3.4%. The Km (CYP2B6 [5]; read-out: KM or S50 (C152 metabolism, fluorimetric assay), SS(2B6), Michaelis-Menten fit, 30 °C, pH 7.4) was 1.8 ± 0.2 µM, the “activity with C152” value (CYP2E1) was “no detectable activity” and the Normalized rate (CYP2C19 [6]; at 30 μM C152) was 0.026 min⁻¹. For the same compound, the Expected participation (CYP2C19 [6]; at 30 μM C152, % TNR) was 0.2% and 0.22%, the Normalized rate (CYP2C19 [6]; [7]) was 0.031 min⁻¹ and the Expected participation (CYP2C19 [6]; [8]) was 0.24%. The Normalized rate (CYP1A2; at 30 μM C152) was 0.375 min⁻¹, the Expected participation (CYP1A2; at 30 μM C152, % TNR) was 3.08% and the Normalized rate (CYP1A2; [7]) was 0.412 min⁻¹. For the same compound, the Expected participation (CYP1A2; [8]) was 3.10%.
